Test results: ChEMBL document CHEMBL2390864, “Artemisinin-derived dimer phosphate esters as potent anti-cytomegalovirus (anti-CMV) and anti-cancer agents: a structure-activity study” (Bioorg Med Chem, 2013)
pEC50, pIC50: −log10 of the molar value.

Key:
[1] = Therapeutic index, ratio of IC50 for PHA-stimulated human PBMC cells to IC50 for human JURKAT-TALL cells; assay type: cell-based; conditions: PHA-stimulated PBMC cells versus JURKAT-TALL cells, read-out: Ratio IC50
How it was run: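 The therapeutic index is the IC50 in PHA-stimulated PBMCs (PHA 10 µg/ml for 24 h, then drug for 48 h, AlamarBlue) divided by the IC50 in Jurkat cells (drug for 48 h, AlamarBlue).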

PBMC = assay: Cytotoxicity against PHA-stimulated human PBMC cells after 48 hrs by Alamar Blue assay; assay type: cell-based
How it was run: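 PBMCs came from 4 consenting healthy volunteers and were stimulated with phytohemagglutinin (10 µg/ml) for 24 h. Drug or vehicle was then added for a further 48 h, and viability was read by AlamarBlue. IC50 is the average of 4 experiments, each run in triplicate.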

Cytomegalovirus = assay: Antiviral activity against Cytomegalovirus infected in HFF after 72 hrs by luciferase reporter gene assay; assay type: functional, organism-based; conditions: Human betaherpesvirus 5, 72 h
How it was run: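 Human foreskin fibroblasts (HFFs) were infected with CMV and treated with compound across a dose range. Luciferase activity was read at 72 h post infection as a marker of late CMV gene expression. EC50 was derived from this read-out.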

[2] = Cytotoxicity against human JURKAT-TALL cells after 48 hrs by Alamar Blue assay; assay type: functional, cell-based
How it was run: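 Jurkat T-ALL cells were treated with compound for 48 h, and growth inhibition was read by AlamarBlue assay to give IC50.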

[3] = Selectivity index, ratio of CC50 for HFF to EC50 for Cytomegalovirus

Compound	selectivity ratio [1]	pIC50 (PBMC)	pEC50 (Cytomegalovirus)	pIC50 [2]	Ratio CC50/EC50 [3]
C[C@H]1[C@@H](CC(COP(=S)(Oc2ccccc2)Oc2ccccc2)C[C@H]2O[C@@H]3O[C@@]4(C)CC[C@H]5[C@H](C)CC[C@@H]([C@H]2C)[C@@]35OO4)O[C@@H]2O[C@@]3(C)CC[C@H]4[C@H](C)CC[C@@H]1[C@@]24OO3 (stereo partly specified)	> 22.9	< 4.40	7.11	5.76	–
CC(C)c1ccc(OP(=O)(OCC(C[C@H]2O[C@@H]3O[C@@]4(C)CC[C@H]5[C@H](C)CC[C@@H]([C@H]2C)[C@@]35OO4)C[C@H]2O[C@@H]3O[C@@]4(C)CC[C@H]5[C@H](C)CC[C@@H]([C@H]2C)[C@@]35OO4)Oc2ccc(C(C)C)cc2)cc1 (stereo partly specified)	> 78.3	< 4.40	6.52	6.29	–
CO[C@H]1O[C@@H]2O[C@@]3(C)CC[C@H]4[C@H](C)CC[C@@H]([C@H]1C)[C@@]24OO3	–	< 4.00	5.28	< 4.52	–
C[C@H]1[C@@H](CC(COP2(=S)Oc3ccccc3-c3ccccc3O2)C[C@H]2O[C@@H]3O[C@@]4(C)CC[C@H]5[C@H](C)CC[C@@H]([C@H]2C)[C@@]35OO4)O[C@@H]2O[C@@]3(C)CC[C@H]4[C@H](C)CC[C@@H]1[C@@]24OO3 (stereo partly specified)	> 20.7	< 4.40	7.15	5.71	–
Cc1cccc(C)c1OP(=O)(OCC(C[C@H]1O[C@@H]2O[C@@]3(C)CC[C@H]4[C@H](C)CC[C@@H]([C@H]1C)[C@@]24OO3)C[C@H]1O[C@@H]2O[C@@]3(C)CC[C@H]4[C@H](C)CC[C@@H]([C@H]1C)[C@@]24OO3)Oc1c(C)cccc1C (stereo partly specified)	> 135	< 4.40	7.15	6.53	–
C[C@H]1[C@@H](CC(COP2(=O)Oc3ccccc3-c3ccccc3O2)C[C@H]2O[C@@H]3O[C@@]4(C)CC[C@H]5[C@H](C)CC[C@@H]([C@H]2C)[C@@]35OO4)O[C@@H]2O[C@@]3(C)CC[C@H]4[C@H](C)CC[C@@H]1[C@@]24OO3 (stereo partly specified)	10.4	5.64	7.14	6.66	–
COc1cccc2c1C(=O)c1c(O)c3c(c(O)c1C2=O)C[C@@](O)(C(=O)CO)C[C@@H]3O[C@H]1C[C@H](N)[C@H](O)[C@H](C)O1 [DOXORUBICIN]	–	6.57	–	8.02	–
C[C@H]1[C@@H](CC(CO)C[C@H]2O[C@@H]3O[C@@]4(C)CC[C@H]5[C@H](C)CC[C@@H]([C@H]2C)[C@@]35OO4)O[C@@H]2O[C@@]3(C)CC[C@H]4[C@H](C)CC[C@@H]1[C@@]24OO3 (stereo partly specified)	–	–	6.80	–	–
C[C@H]1[C@@H](CC(COP(=O)(OC2CCCCC2)OC2CCCCC2)C[C@H]2O[C@@H]3O[C@@]4(C)CC[C@H]5[C@H](C)CC[C@@H]([C@H]2C)[C@@]35OO4)O[C@@H]2O[C@@]3(C)CC[C@H]4[C@H](C)CC[C@@H]1[C@@]24OO3 (stereo partly specified)	7.1	5.69	7.36	6.54	–
C[C@H]1[C@@H](CC(COP(=O)(Oc2ccccc2)Oc2ccccc2)C[C@H]2O[C@@H]3O[C@@]4(C)CC[C@H]5[C@H](C)CC[C@@H]([C@H]2C)[C@@]35OO4)O[C@@H]2O[C@@]3(C)CC[C@H]4[C@H](C)CC[C@@H]1[C@@]24OO3 (stereo partly specified)	14.8	5.83	7.41	7.00	1500
C[C@H]1[C@H](OC(=O)CCC(=O)O)O[C@@H]2O[C@@]3(C)CC[C@H]4[C@H](C)CC[C@@H]1[C@@]24OO3 [SODIUM ARESUNATE]	4	4.56	4.73	5.16	–
C[C@H]1[C@@H](CC(COP(=O)(O)Oc2ccccc2)C[C@H]2O[C@@H]3O[C@@]4(C)CC[C@H]5[C@H](C)CC[C@@H]([C@H]2C)[C@@]35OO4)O[C@@H]2O[C@@]3(C)CC[C@H]4[C@H](C)CC[C@@H]1[C@@]24OO3 (stereo partly specified)	–	< 4.40	< 6.52	5.13	–
C[C@H]1[C@@H](CC(COP(=O)(Oc2ccc(Cl)cc2)Oc2ccc(Cl)cc2)C[C@H]2O[C@@H]3O[C@@]4(C)CC[C@H]5[C@H](C)CC[C@@H]([C@H]2C)[C@@]35OO4)O[C@@H]2O[C@@]3(C)CC[C@H]4[C@H](C)CC[C@@H]1[C@@]24OO3 (stereo partly specified)	> 263	< 4.40	7.18	6.82	–
